Assay [1] deals with RAW264.7. Nature of the assay: Inhibition of LPS-induced JNK phosphorylation in mouse RAW264.7 cells at 15 to 60 uM preincubated for 1 hr followed by LPS challenge for 30 mins by Western blot analysis. Format: cell-based. The method, boiled down: (§1)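 RAW 264.7 pretreated 1 h at 15, 30 or 60 μM, then LPS 10 ng/mL for 30 min. Lysates Western-blotted for p-p38, p38, p-JNK, JNK, p-ERK, ERK with β-actin control; ECL, densitometry. Three independent experiments.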
A general note: In western blotting, separated proteins are transferred to a membrane and probed.

The next assay concerns Rattus norvegicus. Nature of the assay: Antiinflammatory activity in Sprague-Dawley rat assessed as inhibition of croton oil-induced ear edema at 10 mg/kg, ip administered 1 hr before croton oil challenge measured after 3 hrs post challenge relative to control. It counts as functional. The method, boiled down: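 Male SD rats given compound i.p. (5, 10 or 15 mg/kg) 1 h before topical croton oil (5% in 100 μL acetone) on the inner right ear; the left ear received acetone alone. After 3 h, rats were killed and 6 mm ear punches were taken and measured for thickness. Inhibition calculated relative to the croton-oil-only group; seven rats per group.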

The subject of assay [2] is Peritoneal macrophage. Nature of the assay: Antiinflammatory activity in C57BL/6 mouse peritoneal macrophages assessed as inhibition of LPS-induced PGE2 production at 60 uM preincubated for 1 hr followed by LPS challenge for 48 hrs by ELISA method. Format: functional. The note with it: C57BL/6, Peritoneal macrophage.
The subject of assay [3] is RAW264.7. Description: Antiinflammatory activity in mouse RAW264.7 cells assessed as inhibition of LPS-induced nitric oxide production preincubated for 1 hr followed by LPS challenge for 24 hrs by Griess assay. It counts as functional, cell-based. Summed up:
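RAW 264.7 cells plated at 2 × 10^5 cells/mL and incubated overnight. Compound given at 15, 30 or 60 μM for 1 h, then LPS 10 ng/mL for 24 h. Nitrite in the medium measured by Griess reagent (10 min, room temperature, A540) against a NaNO2 standard. L-NIL 20 μM as positive control; IC50 derived; three independent experiments.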

Assay [4] concerns the target Signal transducer and activator of transcription 3 (Mus musculus) (UniProt P42227). Nature of the assay: Inhibition of LPS-induced STAT3 phosphorylation at Y705 in C57BL/6 mouse peritoneal macrophages at 15 to 60 uM preincubated for 1 hr followed by LPS challenge for 60 mins by Western blot analysis. Summed up: (§2)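 Thioglycolate-elicited C57BL/6 peritoneal macrophages pretreated 1 h at 15, 30 or 60 μM, then LPS 10 μg/mL: 120 min for p-STAT1 Y701, 30 min for p-STAT1 S727, 60 min for p-STAT3 Y705. Western blot with phospho-specific and total STAT antibodies, β-actin control; three independent experiments.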

Assay [5] concerns RAW264.7. Description: Antiinflammatory activity in mouse RAW264.7 cells assessed as inhibition of LPS-induced TNF-alpha mRNA expression at 60 uM after 2 to 12 hrs by qRT-PCR method. It counts as functional, cell-based. Summed up: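 RAW 264.7 stimulated with LPS 10 ng/mL with or without 60 μM for 2, 4, 6 and 12 h. Total RNA (1 μg) reverse-transcribed with MuLV RT and random primer; SYBR green real-time qPCR with gene-specific primers, triplicate Ct normalized to β-actin. Mean ± SD, three independent experiments.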
(Quantitative PCR measures a nucleic acid by following its amplification.)

The target in assay [6] is Mitogen-activated protein kinase 1 and 3 (ERK2 and ERK1) (Mus musculus) (UniProt P63085+Q63844). Nature of the assay: Inhibition of LPS-induced ERK1/2 phosphorylation in mouse RAW264.7 cells at 15 to 60 uM preincubated for 1 hr followed by LPS challenge for 30 mins by Western blot analysis. Format: cell-based. The method, boiled down:
as §1

Assay [7] has as its target T1, Signal transducer and activator of transcription 1 (Mus musculus) (UniProt P42225).
T1 sequence (whole entry): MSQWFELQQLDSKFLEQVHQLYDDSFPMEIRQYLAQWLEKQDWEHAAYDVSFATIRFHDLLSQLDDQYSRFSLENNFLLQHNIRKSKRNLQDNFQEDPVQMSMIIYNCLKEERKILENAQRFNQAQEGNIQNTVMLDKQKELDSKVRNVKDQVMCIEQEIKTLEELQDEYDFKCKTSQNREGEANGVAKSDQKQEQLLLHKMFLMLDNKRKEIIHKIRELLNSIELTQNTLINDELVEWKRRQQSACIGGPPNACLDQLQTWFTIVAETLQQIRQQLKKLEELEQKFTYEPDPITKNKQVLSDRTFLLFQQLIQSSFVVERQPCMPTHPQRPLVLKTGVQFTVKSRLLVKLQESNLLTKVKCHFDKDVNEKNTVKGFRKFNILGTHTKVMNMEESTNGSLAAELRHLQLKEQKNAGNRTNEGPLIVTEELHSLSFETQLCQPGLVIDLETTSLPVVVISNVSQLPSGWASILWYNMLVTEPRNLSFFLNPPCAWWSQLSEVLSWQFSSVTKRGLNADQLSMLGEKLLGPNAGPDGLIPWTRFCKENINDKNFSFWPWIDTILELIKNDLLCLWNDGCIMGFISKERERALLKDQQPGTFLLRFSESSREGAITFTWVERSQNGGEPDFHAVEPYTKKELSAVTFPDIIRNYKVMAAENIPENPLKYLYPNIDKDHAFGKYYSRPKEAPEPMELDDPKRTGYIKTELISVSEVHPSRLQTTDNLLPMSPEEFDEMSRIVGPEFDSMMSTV
Description: Inhibition of LPS-induced STAT1 phosphorylation at S727 in C57BL/6 mouse peritoneal macrophages at 15 to 60 uM preincubated for 1 hr followed by LPS challenge for 30 mins by Western blot analysis. The method, boiled down:
as §2

The subject of assay [8] is RAW264.7. Nature of the assay: Antiinflammatory activity in mouse RAW264.7 cells assessed as downregulation of LPS-induced TNF-alpha expression at 60 uM preincubated for 1 hr followed by LPS challenge for 6 to 12 hrs by luciferase reporter gene assay. Format: functional, cell-based. Summed up: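 RAW 264.7 transiently cotransfected with promoter-luciferase construct (pGL3-iNOS, pGL3-COX-2 or pTNF-α-luc) plus phRL-TK internal control; 6 h after transfection pretreated 1 h with 60 μM, then LPS 10 ng/mL for 6 or 12 h. Cells washed in cold PBS, lysed, luciferase read. Mean ± SD, three independent experiments.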

Assay [9] concerns Peritoneal macrophage. Nature of the assay: Antiinflammatory activity in C57BL/6 mouse peritoneal macrophages assessed as inhibition of LPS-induced IL-6 production at 60 uM preincubated for 1 hr followed by LPS challenge for 48 hrs by ELISA method. It counts as functional. The note with it: C57BL/6, Peritoneal macrophage.
Assay [10] concerns RAW264.7. Nature of the assay: Antiinflammatory activity in mouse RAW264.7 cell lysate assessed as inhibition of LPS-induced COX-2 expression preincubated for 1 hr followed by LPS challenge for 24 hrs by Western blot analysis. Format: functional, cell-based. The method, boiled down: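 RAW 264.7 (DMEM, 10% FBS, 37 °C, 5% CO2) pretreated 1 h at 15, 30 or 60 μM, then LPS 10 ng/mL for 24 h. Lysates run on 10–12% SDS-PAGE, blotted to PVDF, probed with iNOS or COX-2 antibody (1:1000, overnight 4 °C), HRP secondary, ECL; densitometry vs β-actin. Mean ± SD of three independent experiments.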

SMILES strings stand for the structures. Calls of active or inactive are those of the source. The rule behind the calls is not given here.

Sequence of Mitogen-activated protein kinase 1 and 3 (ERK2 and ERK1) (Mus musculus) (P63085 whole entry, looked up): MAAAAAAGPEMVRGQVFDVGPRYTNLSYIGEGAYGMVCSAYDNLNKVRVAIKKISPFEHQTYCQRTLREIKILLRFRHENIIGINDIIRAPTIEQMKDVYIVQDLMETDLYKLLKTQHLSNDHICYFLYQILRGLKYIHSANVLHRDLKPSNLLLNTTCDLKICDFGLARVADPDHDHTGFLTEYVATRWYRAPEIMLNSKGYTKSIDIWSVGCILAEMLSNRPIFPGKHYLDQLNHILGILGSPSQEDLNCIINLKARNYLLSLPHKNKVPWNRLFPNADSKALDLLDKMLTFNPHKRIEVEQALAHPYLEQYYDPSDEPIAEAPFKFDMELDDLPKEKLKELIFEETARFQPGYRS
Sequence of Mitogen-activated protein kinase 1 and 3 (ERK2 and ERK1) (Mus musculus) (Q63844 whole entry, looked up): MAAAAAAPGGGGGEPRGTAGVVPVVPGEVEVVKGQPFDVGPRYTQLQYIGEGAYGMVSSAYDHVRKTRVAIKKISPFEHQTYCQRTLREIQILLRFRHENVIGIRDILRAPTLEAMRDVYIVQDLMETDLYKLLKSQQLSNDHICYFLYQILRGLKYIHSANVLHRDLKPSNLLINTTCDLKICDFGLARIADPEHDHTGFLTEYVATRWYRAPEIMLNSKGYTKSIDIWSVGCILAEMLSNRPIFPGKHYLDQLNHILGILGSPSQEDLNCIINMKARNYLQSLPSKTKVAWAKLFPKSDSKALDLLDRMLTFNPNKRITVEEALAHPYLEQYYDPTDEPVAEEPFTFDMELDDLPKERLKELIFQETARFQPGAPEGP
Sequence of Signal transducer and activator of transcription 3 (Mus musculus) (P42227 whole entry): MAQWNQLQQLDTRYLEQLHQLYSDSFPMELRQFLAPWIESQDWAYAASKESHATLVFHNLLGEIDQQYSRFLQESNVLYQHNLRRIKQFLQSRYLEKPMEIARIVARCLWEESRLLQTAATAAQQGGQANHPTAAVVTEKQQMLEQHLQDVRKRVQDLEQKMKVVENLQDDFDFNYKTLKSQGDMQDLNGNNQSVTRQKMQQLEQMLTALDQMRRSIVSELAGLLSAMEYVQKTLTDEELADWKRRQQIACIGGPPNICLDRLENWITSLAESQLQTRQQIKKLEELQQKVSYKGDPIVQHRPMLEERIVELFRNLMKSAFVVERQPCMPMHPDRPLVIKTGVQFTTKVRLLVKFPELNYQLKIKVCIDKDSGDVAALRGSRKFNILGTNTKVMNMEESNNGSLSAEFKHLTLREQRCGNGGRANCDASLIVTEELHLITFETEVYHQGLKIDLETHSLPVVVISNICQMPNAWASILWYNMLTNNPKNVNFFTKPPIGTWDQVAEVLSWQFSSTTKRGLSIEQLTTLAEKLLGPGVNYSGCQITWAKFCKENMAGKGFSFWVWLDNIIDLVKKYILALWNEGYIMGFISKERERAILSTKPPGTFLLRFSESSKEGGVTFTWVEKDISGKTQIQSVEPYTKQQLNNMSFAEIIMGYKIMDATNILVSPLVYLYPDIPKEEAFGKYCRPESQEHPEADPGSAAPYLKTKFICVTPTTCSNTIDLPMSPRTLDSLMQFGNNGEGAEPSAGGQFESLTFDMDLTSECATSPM

A word on the inhibition: it is how much of the control response was suppressed. Usually inhibition in vivo stands for the percentage by which the read-out fell short of the control. A word on the IC50: it is the midpoint of a concentration-inhibition curve. As to `Cc1cc(=O)c2c(O)c([C@@H]3O[C@H](CO)[C@@H](O)[C@H](O)[C@H]3O)c(O)cc2o1` [BIFLORIN], the inhibition result (with RAW264.7 [1]; in [6]) was “inactive” each time. For the same compound, in the assay with Rattus norvegicus, the inhibition in vivo at 10 mg/kg was 44.5%. Besides, the inhibition at 60 µM amounted to 42.2% in the assay with Peritoneal macrophage [2] and 61.1% with Peritoneal macrophage [9]. In addition, in the assay on RAW264.7 [3], the 50% inhibitory concentration (IC50) amounted to 51.7 µM. For the same compound, the inhibition entry (in assay [4]; with RAW264.7 [5]; in assay [7]) was “Active” in each case. In the assay on RAW264.7 [8], the outcome was Active. Further, the inhibition result in the assay on RAW264.7 [10] is “Dose-dependent effect”.

(Values after ChEMBL document CHEMBL4477178, “Biflorin, Isolated from the Flower Buds of Syzygium aromaticum L., Suppresses LPS-Induced Inflammatory Mediators via STAT1 Inactivation in Macrophages and Protects Mice from Endotoxin Shock” (J Nat Prod, 2016).)
